# The list is not random: actives were taken first. Their share in the collection is about 3.9%.
# UPR XBP1 act: adaptive UPR (XBP1) activation; CHO-XBP1 luciferase reporter, IRE1-XBP1 UPR activation, luminescence; percent of tunicamycin response, DMSO as zero; activation, % at 20 µM; 0.33% of 330,000 active; AID 463104;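 active = versus positive control, 20 µM dose yields 30% or more activation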
#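 Material: IRE1-XBP1 luciferase reporter CHO line / Quantity: one thousand reporter cells per well / Buffer or medium: F12 with 10% serum / Compound: 20 µM single concentration, DMSO 1% / Times: 6 h treatment, 37 °C / Detection: Steady-Glo luciferase glow luminescence, 10 min after reagent addition / Benchmarks: tunicamycin high, DMSO low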
# tim10-1 inh: tim10-1 yeast growth inhibition | inhibition, % at 20 µM | S. cerevisiae tim10-1 ts strain growth, BacTiter-Glo, 24 h | 2.2% of 330,000 active | AID 463190;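 active = inhibition of at least 40%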;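 also: mutant grown at 25 °C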
# CHOP UPR activ: activators of apoptotic arm of unfolded protein response (CHOP); 0.34% of 330,000 active; activation, % at 10 µM; CHO-CHOP luciferase reporter, UPR activation, luminescence; percent of tunicamycin response over DMSO baseline;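 active = at 10 µM dose, activation of 40% or more, normalized to positive control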
#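 System: CHO-CHOP luciferase reporter cell line; amount: 500 cells/well; buffer or medium: F12 medium containing 10% fetal bovine serum; incubation: 6 h compound exposure at 37 °C after overnight seeding; measured by: luciferase luminescence after 10 min with Steady-Glo reagent; evaluation: % reporter activation, DMSO baseline versus tunicamycin full activation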
# tim23-1 inh: tim23-1 yeast growth inhibition; inhibition, % at 20 µM; 1.3% of 330,000 active; AID 463212; S. cerevisiae tim23-1 growth, BacTiter-Glo luminescence, 24 h;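 active = growth inhibition of the mutant yeast at or above 50%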;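 also: temperature-sensitive mutant grown at 25 °C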
# TIM10 inh: inhibits growth of TIM10 yeast strain. S. cerevisiae TIM10 strain growth, BacTiter-Glo luminescence, 24 h. inhibition, % at 10 µM. 1.4% of 330,000 active;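 active = inhibition of 40% or more at the single tested concentration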;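 also: wild-type TIM10 isogenic control strain grown at permissive 25 °C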
# UPR CHOP confirm: confirmation of apoptotic unfolded protein response (CHOP) activators; shares compounds with CHOP UPR activ; CHO-CHOP cells, CHOP-luciferase reporter luminescence; percent of tunicamycin response, DMSO as zero; activation, % at 10 µM; 64% of 1,000 active; AID 463112; in the data active = activation above about 33%
# XBP1 UPR conf: adaptive UPR (XBP1) activation, confirmed | shares compounds with UPR XBP1 act | 63% of 1,000 active | CHO-XBP1 IRE1-XBP1 luciferase reporter, luminescence | activation, % at 20 µM;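 active = reporter signal at least 30% of the positive control's activation in two or more of four replicate wells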
# tim10-1 conf: tim10-1 yeast growth inhibition, confirmed; AID 463213; shares compounds with tim10-1 inh; 56% of 7,400 active; inhibition, % at 20 µM; S. cerevisiae tim10-1 ts strain growth, BacTiter-Glo, 24 h;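 active = inhibition of yeast growth at or above a set limit in either of two repeat tests at 20 µM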;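 also: tim10-1 mutant grown at permissive 25 °C to find synthetic lethal compounds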
# TIM10 conf: confirmation of TIM10 yeast growth inhibitors | shares compounds with TIM10 inh | S. cerevisiae tim10 strain growth, BacTiter-Glo luminescence, 24 h | inhibition, % at 10 µM | 63% of 4,600 active | AID 463215;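 active = inhibition of yeast growth at or above a set limit in either of two replicates at 10 µM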; also: this counterscreen used the strain with wild-type TIM10
# tim23-1 conf: confirmation of tim23-1 mutant yeast growth inhibitors; AID 463218; shares compounds with tim23-1 inh; inhibition, % at 20 µM; S. cerevisiae tim23-1 growth, BacTiter-Glo luminescence, 24 h; 83% of 4,400 active;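 active = inhibition above about 39% in either of two replicate wells at 20 µM, limit read from the data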;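 also: temperature-sensitive tim23-1 mutant grown at 25 °C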
# Hits are given with their value; . = inactive; / = no result given.
SMILES,UPR XBP1 act,tim10-1 inh,CHOP UPR activ,tim23-1 inh,TIM10 inh,UPR CHOP confirm,tim10-1 conf,TIM10 conf,tim23-1 conf,others
CN(c1ccc(O)cc1)c1nc(-c2cccs2)cs1,.,48.9,47.6,71.7,63.6,.,43.6,57.2,52.1,
O=C1CCN(Cc2ccccc2)S(=O)(=O)c2ccc(F)cc21,.,.,.,.,.,/,/,/,/,
CCOC(=O)C1(Cc2ccc(OC)cc2)CCN(C(=O)CCc2cccnc2)CC1,.,.,.,.,.,/,/,/,/,
O=C(CN1CCC(NC(=O)Nc2ccccc2)CC1)Nc1ccc([N+](=O)[O-])cc1,.,.,.,.,.,/,/,/,/,
COc1ccccc1OCCN1CSC(=S)N(C)C1,.,41.6,81.9,71.6,53.2,.,31.4,.,60.0,
COc1ccc(S(=O)(=O)N2CCN(S(=O)(=O)c3ccc4c(c3)OCCO4)CC2)cc1,38,.,.,.,.,/,/,/,/,XBP1 UPR conf=.
CC1=NOC(=O)/C1=C/c1ccc(-c2ccc(Cl)cc2)o1,.,44,265,65,65,34,.,69,.,
O=C(c1cccs1)N(C(=O)c1cccs1)c1ccc(Br)cn1,85.8,41.6,98.0,75.3,63.3,59.0,30.9,50.2,62.0,
COCCN1Cc2cccc(C(=O)Nc3cccnc3)c2C1=O,.,.,.,.,.,/,/,/,/,
COc1cccc(-c2c(NC(=O)c3ccco3)oc3ccc(Cl)cc3c2=O)c1,.,.,.,.,.,/,/,/,/,
CCOC(=O)N1CCN(S(=O)(=O)c2ccc(C(=O)Nc3nnc(C4CC4)o3)cc2)CC1,.,.,.,.,.,/,/,/,/,
Cc1ccc(CNC(=O)C2CCCN(S(=O)(=O)c3ccc(-n4cnnn4)cc3)C2)cc1 (configuration not stated),.,.,.,.,.,/,/,/,/,
O=C1CC(N2CCN(S(=O)(=O)c3ccccc3F)CC2)C(=O)N1c1ccc(F)cc1F (configuration not stated),.,.,.,.,.,/,/,/,/,
CCN(CC(=O)Nc1ccc(NC(C)=O)cc1)C(=O)C1(c2ccccc2)CC1,.,.,.,.,.,/,/,/,/,
COc1ccc(C(c2c(C)[nH]n(C(N)=S)c2=O)C(C#N)C#N)cc1 (configuration not stated),.,44,62,.,.,56,.,/,/,
COc1ccc(CCNS(=O)(=O)c2ccc(N3CCCC3=O)cc2)cc1,.,.,.,.,.,/,/,/,/,
COc1ccc(C(CNCC(O)COc2c(C)ccc(C)c2C)N(C)C)cc1 (configuration not stated),.,.,.,.,.,/,/,/,/,
O=[N+]([O-])c1ccc2nc(Cl)nc(-c3ccccc3)c2c1,.,.,105.9,53.8,.,87.1,/,/,48.2,
CCc1ccc(N2C(=O)C(Cl)=C(Nc3ccc(C(=O)N4CCCC4)cc3)C2=O)cc1,.,.,104.3,.,50.4,.,/,41.7,/,
C/C(=N\Nc1nc(C)cc(-c2ccccc2)n1)c1cccc(N)c1,.,.,.,.,.,/,/,/,/,
O=C(NC1CCCCC1)C1CCCN1C(=O)Nc1ccccc1 (configuration not stated),.,.,.,.,.,/,/,/,/,
CC1CCCCC1NC(=O)NC(=O)CCl (configuration not stated),.,46,42,.,.,.,.,/,/,
COc1ccc2c(C(=O)CCl)c[nH]c2c1,.,.,237.9,52.8,43.1,205.3,/,.,51.3,
CCOC(=O)c1c(NC(=O)CSc2nnnn2-c2ccc(OC)cc2)sc(C)c1C,.,.,56.7,50.2,.,.,/,/,81.7,
O=C(Nc1ccc(S(=O)(=O)N2CCCC2)cc1)c1ccc([N+](=O)[O-])o1,.,.,46.9,51.8,.,91.1,/,/,34.0,
SMILES,UPR XBP1 act,tim10-1 inh,CHOP UPR activ,tim23-1 inh,TIM10 inh,UPR CHOP confirm,tim10-1 conf,TIM10 conf,tim23-1 conf,others
COc1ccc(OC)c(/C=C/C(=O)N2C(=O)c3cccc(N)c3C2=O)c1,.,42,53,.,.,62,31,/,/,
O=C(N/N=C/c1ccccn1)c1cc(-c2ccc(Br)cc2)nc2ccccc12,.,44,331,.,.,265,.,/,/,
COc1ccc(NC(=O)C(=O)NCC(c2ccco2)N2CCc3ccccc3C2)cc1OC (configuration not stated),.,.,.,.,.,/,/,/,/,
COc1cc(SC#N)ccc1N=Cc1c(C)[nH]n(-c2ccc(Cl)cc2)c1=O,101,42,86,.,.,89,.,/,/,XBP1 UPR conf=134
CC(C)NC(=S)NC(=O)c1ccc(Cl)cc1Cl,.,.,.,.,.,/,/,/,/,
COC(=O)c1cc(C(=O)OC)n(Cc2ccc(F)cc2)c1C,.,.,.,.,.,/,/,/,/,
CCOC(=O)c1c(C)[nH]c(C(=O)COc2ccc3ccc(=O)oc3c2)c1C,41,.,.,.,.,/,/,/,/,XBP1 UPR conf=.
CC1=NOC(=O)/C1=C\c1ccc(-c2cc(Cl)ccc2Cl)o1,.,51,69,79,.,.,.,/,68,
O=C(CSCc1ccc(Cl)cc1)Nc1ccc(O)cc1C(=O)O,.,.,.,.,.,/,/,/,/,
S=C(Nc1ccccc1)Nc1nccs1,.,42,104,.,.,60,.,/,/,
O=S(=O)(c1cc(Cl)c(Cl)cc1Cl)N1CCN2CCCC2C1 (configuration not stated),.,.,.,.,.,/,/,/,/,
Cc1nn(CC(=O)N/N=C/c2ccc3c(c2)OCO3)c(C)c1Br,.,.,.,.,.,/,/,/,/,
COc1cccc2sc(Nc3nc(-c4ccccn4)cs3)nc12,.,52,624,.,.,425,34,/,/,
COc1ccc(NC(=O)CSc2n[nH]c(-c3ccccc3)n2)cc1S(N)(=O)=O,.,.,.,.,.,/,/,/,/,
CC1CCCCN1CCNC(=O)c1ccc2c(=O)n(Cc3ccc(Cl)cc3)c(=S)[nH]c2c1 (configuration not stated),.,.,.,.,.,/,/,/,/,
Oc1ccccc1Oc1c(F)c(F)nc(N2CCCC2)c1F,.,.,.,.,.,/,/,/,/,

# Screening data (PubChem BioAssay)
